Experimental findings from publication PMC10908290 (Drug Design, Development and Therapy, 2024) are described below.

Data set [1] can be described thus: Cytotoxic activity, normal Vero cell line. It counts as cell-based. The conditions noted are these: African green monkey, Vero cells (normal cell line).
Data set [2] deals with MCF-7. The data set is described as follows: Cytotoxic activity, MCF-7. It counts as cell-based. The conditions noted are these: for CC50: MCF7, read-out: LC50; for SI (Selectivity Index): IC50 value normal cell / IC50 value cancer cell (Vero / MCF-7).
For data set [3], the system named is mushroom tyrosinase. The data set is described as follows: Mushroom tyrosinase inhibitory activity, spectrophotometric, L-DOPA substrate. It counts as biochemical.
Data set [4] concerns E. coli (MTCC 739). The data set can be described thus: Antibacterial disc diffusion, E. coli. Format: cell-based. The conditions noted are these: Escherichia coli, MTCC739, 24 h, read-out: Diameter of Growth Inhibition Zone. The method, boiled down: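 Test compound dissolved in DMSO at 100 μg/mL and loaded onto 8 mm sterile filter-paper discs. E. coli MTCC 739 prepared from pure colonies in sterile saline, adjusted to 0.5 McFarland, and swabbed onto Mueller-Hinton agar. Plates incubated 24 h at 37°C, then zone of inhibition measured. Ampicillin as reference. Mean ± SD of three independent experiments.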
A general note: Agar diffusion results depend on both activity and mobility in agar.

In data set [5] the test system is E. coli. The data set is described as follows: Minimum inhibitory concentration, E. coli. It counts as cell-based. To be noted: Escherichia coli, read-out: Minimal Inhibitory Concentration (MIC).
The test system of data set [6] is S. aureus. The data set can be described thus: Minimum inhibitory concentration, S. aureus. Format: cell-based. To be noted: Staphylococcus aureus, read-out: Minimal Inhibitory Concentration (MIC).
Data set [7] can be described thus: DPPH free radical scavenging. To be noted: Table 6, unit not given. An outline of the steps:
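Test compound solutions (25 or 100 µg/mL in methanol) added to 0.004% (w/v) methanolic DPPH. After 30 min incubation, absorbance read at 517 nm. Percent inhibition calculated against DPPH solution lacking test material. Run in triplicate.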
For orientation: The DPPH test is a chemical assay of radical scavenging.

Converted amounts (≈) assume the structure as drawn.

Turning to `COc1cccc2c1C(=O)c1c(O)c3c(c(O)c1C2=O)C[C@@](O)(C(=O)CO)C[C@@H]3O[C@H]1C[C@H](N)[C@H](O)[C@H](C)O1` [Doxorubicin, reference compound], the CC50 is 19.85 ± 0.02 µg/mL (≈ 36.5 µM) in data set [1] and 0.74 ± 0.01 µg/mL (≈ 1.36 µM) in data set [2] (Homo sapiens). Moreover, the “SI (Selectivity Index)” value in data set [2] was 26.82.
Regarding `O=c1cc(CO)occ1O` [Kojic acid, reference compound], the “percentage of tyrosinase inhibition” value in data set [3] (25 µg/mL) is given as 56.23 ± 1.12%; in data set [3] (50 µg/mL), 67.21 ± 1.12%; in data set [3] (100 µg/mL) it was 84.65 ± 1.62%.
For orientation: zone of inhibition means the extent of the growth-free halo in a diffusion test. With `CC1(C)S[C@@H]2[C@H](NC(=O)[C@H](N)c3ccccc3)C(=O)N2[C@H]1C(=O)O` [Ampicillin], the zone of inhibition at 100 µg/mL in data set [4] was 17 mm.
Regarding `Cc1ccccc1NC(=O)C1C(=O)C(c2ccccc2)c2ccc3c(c21)C(=O)c1ccccc1C3=O` (stereo not shown) [Compound 1, 2,6,11-Trioxo-3-Phenyl-N-(o-Tolyl)-2,3,6,11-Tetrahydro-1H-Cyclopenta[a]anthracene-1-Carboxamide], the MIC in data set [5] is > 100 µg/mL; in data set [6], 64 µg/mL (≈ 136 µM). Also, the figures for the “percentage of tyrosinase inhibition” value in data set [3] (25 µg/mL), in data set [3] (50 µg/mL) and in data set [3] (100 µg/mL) were 13.72 ± 0.02%, 49.30 ± 1.06% and 51.23 ± 0.23%, respectively. Also, in data set [3] (mean ± SE of three experiments), the “Tyrosinase inhibition IC50” value is listed as 77.62 ± 1.20 µg/mL. The CC50 in data set [1] was found to be 93.01 ± 0.05 µg/mL (≈ 197 µM); in data set [2] (Homo sapiens) it was 87 ± 0.16 µg/mL (≈ 185 µM). For the same compound, in data set [7], the “Antioxidant activity (100 µg/mL)” value amounted to 58.11. Also, the IC (TGI) in data set [2] (Homo sapiens, MCF7, read-out: TGI) worked out at 60.1 ± 0.09 µM. The “SI (Selectivity Index)” value in data set [2] was found to be 1.06. This compound also came in with a Cytotoxic activity in data set [2] (Table 6, unit not given, equals MCF-7 LC50) of 87.0± 0.16.
